Compound activity deposited in PubChem BioAssay by several laboratories.
SENP6 block: inhibitors of human SENP6 protease | inhibition, % at 10 µM | AID 2599 | actives 1.8% (n = 330,000) | Q9GZR1 | Recombinant SENP6 catalytic domain, aminoluciferin luminescence;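 active = inhibition above about 50% at the single tested dose, limit read from the data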
Platelet DG rel: platelet dense granule release activity | human platelet-rich plasma, SFLLRN dense granule ATP release, luminescence | inhibition, %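 (compounds screened at 7.5 µM in platelet-rich plasma)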 | actives 0.22% (n = 300,000) | AID 1663;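 active = mean replicate score, as percent of positive control, at or above 50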
SENP8 block-1: inhibitors of human SENP8 protease; recombinant SENP8, Nedd8 substrate fluorescence; inhibition, % at 20 µM; actives 0.64% (n = 360,000); AID 602440; in the data active = inhibition mostly above about 40%, no sharp cut-off; inactive = mostly below about 27%
Target sequence (Q96LD8 whole entry, looked up): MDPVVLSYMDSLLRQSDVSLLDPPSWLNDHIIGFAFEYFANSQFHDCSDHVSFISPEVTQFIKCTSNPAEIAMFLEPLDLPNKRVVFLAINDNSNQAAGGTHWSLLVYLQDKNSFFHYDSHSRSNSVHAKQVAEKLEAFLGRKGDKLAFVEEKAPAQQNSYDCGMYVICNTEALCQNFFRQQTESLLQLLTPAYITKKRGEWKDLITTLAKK
SENP7 block: blocks the human protease SENP7; recombinant SENP7, Z-RLRGG-aminoluciferin luminescence, 40 min; inhibition, % at 5 µM; actives 1.5% (n = 330,000); AID 434973;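 active = inhibition above about 50% at the single test dose, limit read from the data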
SENP8 block-2: SENP8 protease inhibition; inhibition, % at 10 µM; AID 2540; purified SENP8, Z-RLRGG-aminoluciferin cleavage, luminescence; Q96LD8; actives 1.2% (n = 330,000); in the data active = inhibition above about 50%
SENP1 FRET inh: SENP1 (human) catalytic domain inhibition. Q9P0U3. recombinant SENP1 catalytic domain, CyPet-SUMO1-YPet FRET cleavage. inhibition, % at 10 µM. actives 0.21% (n = 360,000);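 active = inhibition at least 30% at 10 µM, raw YFP signal under a set limit, fluorescence ratio 0.5 to 1.5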
Target sequence (Q9P0U3 419-644 limits assumed): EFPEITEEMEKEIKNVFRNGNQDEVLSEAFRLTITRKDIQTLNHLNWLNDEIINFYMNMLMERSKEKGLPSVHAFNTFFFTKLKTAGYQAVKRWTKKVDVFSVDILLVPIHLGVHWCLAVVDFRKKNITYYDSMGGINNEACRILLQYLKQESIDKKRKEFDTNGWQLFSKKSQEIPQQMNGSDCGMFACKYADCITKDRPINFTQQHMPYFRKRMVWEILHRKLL
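Compound: 10 µM single point, 0.5% DMSO; Test system: hSENP1 catalytic domain, recombinant; Timing: 50 min reaction at room temperature; Technique: FRET, CFP and YFP emission; Control set: no-enzyme wells low, DMSO-plus-enzyme wells high control.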
SENP8 confirm: human SENP8 inhibition, confirmed; shares compounds with SENP7 block; Recombinant SENP8, Z-RLRGG-aminoluciferin luminescence, 60 min; inhibition, % at 12.5 µM; actives 40% (n = 6,200); AID 488912;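 active = mean inhibition across replicates above about 50%, limit read from the data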
SENP6 confirm: human SENP6 inhibition, confirmed; shares compounds with SENP7 block; recombinant SENP6, Z-RLRGG-aminoluciferin luminescence; inhibition, % at 12.5 µM; actives 58% (n = 6,200); AID 488915
SENP7 conf: confirmation of human SENP7 protease inhibitors; inhibition, % at 12.5 µM; recombinant SENP7, Z-RLRGG-aminoluciferin luminescence, 40 min; AID 488917; actives 69% (n = 6,200); shares compounds with SENP7 block
Casp3 SENP sel: selectivity test for SENP inhibitors: human caspase-3 inhibition; shares compounds with SENP7 block; purified caspase-3, Z-DEVD-aminoluciferin luminescence, 60 min; inhibition, % at 12.5 µM; actives 60% (n = 6,200); AID 488918;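 active = mean inhibition above about 50%, limit read from the data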
Target sequence (P42574 28-227 limits assumed): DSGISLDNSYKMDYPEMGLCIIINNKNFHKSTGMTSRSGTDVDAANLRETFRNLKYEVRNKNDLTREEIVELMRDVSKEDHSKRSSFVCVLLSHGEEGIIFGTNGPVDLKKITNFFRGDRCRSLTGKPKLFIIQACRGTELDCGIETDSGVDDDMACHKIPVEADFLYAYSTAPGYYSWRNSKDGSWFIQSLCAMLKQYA
Luc interf: luminescence interference (SENP counter-screen) | shares compounds with SENP7 block | Pre-incubated SENP8/Z-RLRGG-aminoluciferin, luciferase luminescence interference | inhibition, % at 12.5 µM | actives 39% (n = 6,200);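 active = mean inhibition above about 50% when retested at one dose, limit read from the data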
Each line names hits and unclear results; the compound was inactive in the other large screens (follow-up assays come after a bar, where shown). Hits are enriched below; roughly 2.6% of the tested compounds scored in any of these assays.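 Rule for the calls, unless noted: active = mean inhibition above about 50% in the one-dose retest (limit read from the data); inactive = the rest.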

Cc1cccc(-c2nnc(-c3ccccc3)o2)c1	SENP6 block 88, SENP7 block 86, SENP8 block-2 74 | SENP8 confirm inactive | SENP6 confirm 86 | SENP7 conf 98 | Casp3 SENP sel 82 | Luc interf 66
Nc1ccn([C@@H]2O[C@H](C(=O)Nc3cc(C(F)(F)F)cc(C(F)(F)F)c3)[C@@H](O)[C@H]2O)c(=O)n1	none (no result: SENP6 block, Platelet DG rel, SENP7 block, SENP8 block-2)
CCCNC(=O)c1cc(C2CCCCN2C(=O)c2ccc(C#N)cc2)on1 (stereo not drawn)	none (no result: SENP6 block, Platelet DG rel, SENP7 block, SENP8 block-2)
CN1CCN(Cc2c(O)ccc3cc(-c4ccccn4)c(=O)oc23)CC1	none
Oc1cccc(/C=N/N2CCCCC2)c1O	none
COc1cccc(C(=O)O/N=C(\N)c2ccncc2)c1	SENP7 block 67 | SENP8 confirm inactive | SENP6 confirm inactive | SENP7 conf 78 | Casp3 SENP sel 83 | Luc interf 59
CCOc1ccc(-c2nnn(CC(=O)Nc3ccccc3OC)n2)cc1OCC	SENP7 block 63 | SENP8 confirm inactive | SENP6 confirm inactive | SENP7 conf inactive | Casp3 SENP sel inactive | Luc interf inactive
Cc1ccc(C)c(NC(=O)C2CCCN(S(=O)(=O)c3c(C)nn(C)c3C)C2)c1 (stereo not drawn)	none
COc1ccc(N2CCN(c3n[nH]c(N)n3)CC2)cc1	none
CC(SCC(=O)Nc1ccccc1)c1nc2ccccc2c(=O)[nH]1 (stereo not drawn)	none
COCCn1c(C)cc(C(=O)CSc2nnc(C)s2)c1C	SENP7 block 50 | SENP8 confirm inactive | SENP6 confirm inactive | SENP7 conf 80 | Casp3 SENP sel 81 | Luc interf 56
Cc1ccc(NC(=O)Cc2nc(CN(C)CC(=O)Nc3ccc(C)cc3)cs2)cc1	none (no result: Platelet DG rel)
O=C(Nc1ccc(Cl)cc1)Nc1ccccc1C(=O)O	SENP6 block 95, Platelet DG rel 53, SENP7 block 100, SENP8 block-2 96 | SENP8 confirm inactive | SENP6 confirm 101 | SENP7 conf 104 | Casp3 SENP sel 99 | Luc interf inactive
O=C(COC(=O)c1ccc([N+](=O)[O-])s1)c1ccc[nH]1	SENP8 block-2 57 (no result: Platelet DG rel) | SENP8 confirm inactive | SENP6 confirm 79 | SENP7 conf inactive | Casp3 SENP sel inactive | Luc interf inactive
CS(=O)(=O)c1ccc(Cl)c(NC(=O)COc2ccc3c(c2)CCC3)c1	none
COc1ccc(C(c2nnnn2CC2CCCO2)N2CCN(c3ccc(F)cc3)CC2)cc1 (stereo not drawn)	none
Cn1c2ccccc2c(=O)c2cc(C#Cc3ccccn3)ccc21	SENP6 block 88, SENP7 block 82, SENP8 block-2 83 | SENP8 confirm inactive | SENP6 confirm inactive | SENP7 conf inactive | Casp3 SENP sel inactive | Luc interf inactive
N#CCSc1ccccc1NC(=O)COC(=O)CCN1C(=O)C2CC=CCC2C1=O (stereo not drawn)	none (no result: Platelet DG rel)
O=C(O)c1cccc(COc2ccc(CO)cc2Cl)c1	SENP6 block 97, SENP7 block 100, SENP8 block-2 96 | SENP8 confirm 98 | SENP6 confirm 100 | SENP7 conf 104 | Casp3 SENP sel 98 | Luc interf 99
Cc1ccccc1NC(=O)c1ccc(Cn2cc([N+](=O)[O-])cn2)o1	none
CCOC(=O)c1c(C)[nH]c(N=Nc2cccc(C)c2)c1C	SENP6 block 62.4 | SENP8 confirm inactive | SENP6 confirm 62.7 | SENP7 conf 78.2 | Casp3 SENP sel inactive | Luc interf inactive
Cc1ccc(NC(=O)CN2C(=O)NC(C)(c3ccccc3)C2=O)c(C)c1 (stereo not drawn)	none
c1ccc(-c2noc(-c3ccncc3)n2)nc1	SENP6 block 81, SENP8 block-2 79 | SENP8 confirm 81 | SENP6 confirm 82 | SENP7 conf 96 | Casp3 SENP sel 96 | Luc interf 83
Fc1ccc(-c2csc(Nc3ccccn3)n2)c(F)c1	SENP6 block 86.5, SENP7 block 86.0, SENP8 block-2 86.9 | SENP8 confirm 72.5 | SENP6 confirm 87.3 | SENP7 conf 99.2 | Casp3 SENP sel 67.6 | Luc interf inactive
Cc1ccnc(Nc2nc(-c3ccc(F)cc3)cs2)c1	SENP6 block 62.6 | SENP8 confirm inactive | SENP6 confirm inactive | SENP7 conf 75.7 | Casp3 SENP sel inactive | Luc interf inactive
O=C(Cn1ccc2ccccc2c1=O)NCC(=O)N1CCN(c2ccc(F)cc2)CC1	none
CNC(=O)N1CCC(C(=O)c2c(C)c(C)c(C)c(C)c2C)CC1	none
CC(C)(C)c1nnc2sc(SCCN3C(=O)c4ccccc4C3=O)nn2c1=O	none
C[n+]1ccc2[nH]c3ccccc3c2c1	none (no result: SENP6 block, Platelet DG rel, SENP7 block, SENP8 block-2)
Cn1cc(-c2nnc(-c3ccccc3)o2)c2ccccc21	SENP7 block 68 | SENP8 confirm inactive | SENP6 confirm inactive | SENP7 conf inactive | Casp3 SENP sel inactive | Luc interf inactive
COc1cccc(-c2c(C(=O)N/N=C/c3ccc(C)s3)nnn2-c2nonc2N)c1	none
COc1ccc(Nc2ccc3c(c2)=NC2(CCCCC2)[N+]=3[O-])cc1	SENP6 block 82, SENP8 block-1 81 | SENP8 confirm inactive | SENP6 confirm 64 | SENP7 conf inactive | Casp3 SENP sel inactive | Luc interf inactive
Cc1nn2cc(-c3ccc(Cl)cc3)nc2s1	SENP6 block 81, SENP7 block 87, SENP8 block-2 54 | SENP8 confirm inactive | SENP6 confirm inactive | SENP7 conf inactive | Casp3 SENP sel inactive | Luc interf inactive
O=C(NNC(=O)c1ccc(-c2ccccc2)cc1)c1ccccc1	SENP7 block 62 | SENP8 confirm inactive | SENP6 confirm inactive | SENP7 conf 82 | Casp3 SENP sel 80 | Luc interf inactive
O=S1(=O)CCOC[C@H](CC2CCCCC2)N1Cc1ccccc1Br	none
c1ccc2c(c1)Cc1cc3ccccc3nc1-2	SENP6 block 98, SENP7 block 95, SENP8 block-2 92 | SENP8 confirm inactive | SENP6 confirm 95 | SENP7 conf 100 | Casp3 SENP sel 92 | Luc interf inactive
COc1ccc(NC(=O)Cn2c(-c3ccccc3)cc(C(C)=O)c2C)c(OC)c1	none
